≈ marks a conversion by molar mass, not a printed value.
Columns and labels:
Staphylococcus aureus [1] = test: Antibacterial activity against Staphylococcus aureus ATCC 6535 after 48 hrs by microplate assay; assay type: functional, organism-based
Method in brief: (§1)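 IC50 values were read from a modified 96-well microplate growth-inhibition assay against ATCC strains: C. neoformans 90113, S. aureus 6535 and methicillin-resistant S. aureus 33591. Positive controls were amphotericin B and tetracycline, and DMSO served as the negative control.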

Staphylococcus aureus [2] = test: Antibacterial activity against methicillin-resistant Staphylococcus aureus ATCC 33591 after 48 hrs by microplate assay; assay type: functional, organism-based; method in brief: as §1
Cryptococcus neoformans = test: […] activity against Cryptococcus neoformans ATCC 90113 after 48 hrs by microplate assay; assay type: functional, organism-based; method in brief: as §1
[3] = Selectivity index, ratio of IC50 for african green monkey (Cercopithecus aethiops) Vero cells to IC50 for chloroquine-resistant Plasmodium falciparum W2; assay type: toxicity, cell-based; settings: read-out: Ratio IC50
[4] = Selectivity index, ratio of IC50 for african green monkey (Cercopithecus aethiops) Vero cells to IC50 for chloroquine-sensitive Plasmodium falciparum D6; assay type: toxicity, cell-based; settings: read-out: Ratio IC50
[5] = target: Cannabinoid receptor 1 (Homo sapiens) (UniProt P21554); test: Displacement of [3H]CP-55940 from human recombinant CB1 receptor expressed in HEK293 cells at 0.1 uM; assay type: cell-based
Method in brief: (§2)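 Radioligand binding assay for the CB1 site, using human recombinant HEK-293 cells as the receptor source. Compounds were screened in a primary assay at 1 and 0.1 µM and expressed as % affinity. A response above 50% of maximum stimulation or inhibition counted as significant. WIN-55,212-2 was the reference, with DMSO as placebo.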

[6] = target: Cannabinoid receptor 1 (Homo sapiens) (UniProt P21554); test: Displacement of [3H]CP-55940 from human recombinant CB1 receptor expressed in HEK293 cells at 1 uM; assay type: cell-based; method in brief: as §2
Plasmodium falciparum [7] = test: Antimalarial activity against chloroquine-resistant Plasmodium falciparum W2 by LDH reporter assay; assay type: functional, organism-based
Plasmodium falciparum [8] = test: Antimalarial activity against chloroquine-sensitive Plasmodium falciparum D6 by LDH reporter assay; assay type: functional, organism-based
[9] = Cryptococcus neoformans, ATCC 90113, 48 h, read-out: IC50
[10] = Staphylococcus aureus, ATCC 6535, 48 h, read-out: IC50
[11] = Staphylococcus aureus, ATCC 33591, 48 h, read-out: IC50

Cannabinoid receptor 1 (Homo sapiens), sequence (P21554 whole entry): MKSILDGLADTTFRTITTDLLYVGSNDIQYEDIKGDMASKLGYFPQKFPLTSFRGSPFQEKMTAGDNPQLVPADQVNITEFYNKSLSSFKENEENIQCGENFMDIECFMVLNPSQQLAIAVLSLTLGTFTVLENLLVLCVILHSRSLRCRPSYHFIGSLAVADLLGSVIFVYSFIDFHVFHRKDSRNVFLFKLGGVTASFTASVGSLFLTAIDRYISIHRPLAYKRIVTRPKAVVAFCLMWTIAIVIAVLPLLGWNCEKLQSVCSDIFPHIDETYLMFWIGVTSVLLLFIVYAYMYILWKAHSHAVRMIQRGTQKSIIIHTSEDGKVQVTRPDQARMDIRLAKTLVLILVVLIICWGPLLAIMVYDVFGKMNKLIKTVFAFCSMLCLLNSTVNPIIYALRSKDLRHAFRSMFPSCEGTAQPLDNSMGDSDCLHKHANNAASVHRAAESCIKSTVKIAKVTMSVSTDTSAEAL

| SMILES | IC50 (Staphylococcus aureus [1]) | IC50 (Staphylococcus aureus [2]) | IC50 (Cryptococcus neoformans; [9]) [µg/mL] | selectivity ratio [3] | selectivity ratio [4] | Activity [5] [%] | Activity [6] [%] | IC50 (Staphylococcus aureus [1]; [10]) [µg/mL] | IC50 (Staphylococcus aureus [2]; [11]) [µg/mL] | IC50 (Plasmodium falciparum [7]) [µg/mL] | IC50 (Plasmodium falciparum [8]) [µg/mL] | IC50 (Cryptococcus neoformans) |
| --- | --- | --- | --- | --- | --- | --- | --- | --- | --- | --- | --- | --- |
| C[C@@H]1[C@H](O)[C@@H](C)/C=C/C=C/C=C/C=C/C=C/C=C/C=C/[C@H](O[C@@H]2O[C@H](C)[C@@H](O)[C@H](N)[C@@H]2O)C[C@@H]2O[C@](O)(C[C@@H](O)C[C@@H](O)[C@H](O)CC[C@@H](O)C[C@@H](O)CC(=O)O[C@H]1C)C[C@H](O)[C@H]2C(=O)O [AMPHOTERICIN B] | Not Active | Not Active | 0.375 (≈ 0.406 µM) | – | – | – | – | – | – | – | – | – |
| C[C@@H]1CC[C@H]2[C@@H](C)C(=O)O[C@@H]3O[C@@]4(C)CC[C@@H]1[C@]32OO4 [ARTEMISININ] | – | – | – | > 1080 | > 952 | – | – | – | – | – | – | – |
| C[C@H]1CC[C@H]2[C@H](C1)c1c(O)cc(/C=C/c3ccccc3)cc1OC2(C)C [MACHAERIOL A] | – | – | 50 (≈ 143 µM) | > 7.9 | > 3.2 | 10 | 7 | 15 (≈ 43 µM) | 10 (≈ 28.7 µM) | 0.6 (≈ 1.72 µM) | 1.5 (≈ 4.3 µM) | – |
| C[C@H]1CC[C@H]2[C@H](C1)c1c(O)cc(-c3cc4ccccc4o3)cc1OC2(C)C [MACHAERIOL B] | – | – | – | > 40 | > 6.6 | 3 | -3 | 5 (≈ 13.8 µM) | 4.5 (≈ 12.4 µM) | 0.12 (≈ 0.331 µM) | 0.72 (≈ 1.99 µM) | Not Active |
| CN(C)[C@@H]1C(O)=C(C(N)=O)C(=O)[C@@]2(O)C(O)=C3C(=O)c4c(O)cccc4[C@@](C)(O)[C@H]3C[C@@H]12 [TETRACYCLINE] | – | – | – | – | – | – | – | 0.15 (≈ 0.338 µM) | 0.15 (≈ 0.338 µM) | – | – | – |
